Shown are actives, neighbours in structure and some others; about 1.7% of the full set was active somewhere.
Vif imaging – HIV Vif self-association inhibitors, primary screen, imaging, HEK293T, single point | inhibition, % at 7.49 µM | HEK293T cells, Vif self-association by quenched fluorescence, 24 h | 340,000 compounds, 0.35% hits | AID 602346, 2012; in the data active means inhibition above about 50%, passing the limit was not always enough; inconclusive means no clear call, values can overlap the other calls; inactive means below about 31%
V-ATPase pHluor – regulators of yeast V-ATPase proton pumping, primary screen, pHLuorin cytosolic pH fluorescence. S. cerevisiae. response, % at 10 µM. 350,000 compounds, 0.37% hits. AID 504577, 2011; in the data active means response mostly above about 7.3%, no sharp cut-off; inactive means mostly below about 5.4%; further: actives read high
CaV13 FRET inh – Disruptors of the CACNA1D IQ motif to Ca2+-dependent inactivation inhibitor domain association, primary screening, Förster resonance energy transfer in intact living …; inhibition, % at 12.3 µM; AID 743397; HEK cells, CFP/YFP FRET ICDI-IQ, plate reader, 10 min; percent FRET-ratio fall versus neutral wells; 340,000 compounds, 0.098% hits;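 active means mean replicate inhibition of at least 30% and at least 1% of replicates passing that level; inconclusive means only one of the two criteria is met; inactive means neither criterion is met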
SR-BI uptake up – activators of SR-BI mediated DiI-HDL uptake, primary screen, ldlA[mSR-BI] CHO cells, DiI fluorescence | 320,000 compounds, 0.096% hits | AID 504775, 2011 | 3 h; 100 = double the neutral-control signal | activation, % at 12.5 µM;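 active means mean replicate activation of at least 60% and every replicate at or above 60%; inconclusive means mean or all-replicate condition met, but not both; inactive means mean below 60% and not all replicates reaching 60%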
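Material – SR-BI-overexpressing, LDLR-lacking CHO cells · Medium – BSA-supplemented, HEPES-buffered Ham's F12, pH 7.4 · Doses – single concentration · Times – compound with DiI-HDL co-incubation, 3 h at 37 °C · Measured by – bottom-read fluorescence, 550/595 nm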
SR-BI HDL uptake – inhibitors of SR-BI mediated HDL lipid uptake, primary screen, ldlA[mSR-BI] cells, fluorescence, single point; AID 488896, 2010; 320,000 compounds, 0.96% hits; ldlA[mSR-BI] CHO cells, DiI-HDL uptake fluorescence, 3 h; inhibition, % at 12.5 µM; Scavenger receptor class B member 1 (Mus musculus), Q61009;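 active means mean replicate inhibition of at least 70% and a set share of replicates each scoring 70 or more; inconclusive means meets just one of the two criteria; inactive means fails both criteria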
NTR1 agonist – agonists of human NTR1, primary screen, imaging, U2OS cells, beta-arrestin-GFP, high content. Neurotensin receptor type 1 (Homo sapiens), P30989. NTR1-U2OS beta-arrestin-GFP spot imaging, agonist mode. activation, % at 20 µM. 330,000 compounds, 0.17% hits. AID 493036, 2011;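 active means activation at or above 40% of the spot to cytoplasm intensity ratio, with at least 20 cells analyzed; inconclusive means wells under 20 cells, flagged as cytotoxic or low count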
Target sequence (P30989 whole entry, looked up): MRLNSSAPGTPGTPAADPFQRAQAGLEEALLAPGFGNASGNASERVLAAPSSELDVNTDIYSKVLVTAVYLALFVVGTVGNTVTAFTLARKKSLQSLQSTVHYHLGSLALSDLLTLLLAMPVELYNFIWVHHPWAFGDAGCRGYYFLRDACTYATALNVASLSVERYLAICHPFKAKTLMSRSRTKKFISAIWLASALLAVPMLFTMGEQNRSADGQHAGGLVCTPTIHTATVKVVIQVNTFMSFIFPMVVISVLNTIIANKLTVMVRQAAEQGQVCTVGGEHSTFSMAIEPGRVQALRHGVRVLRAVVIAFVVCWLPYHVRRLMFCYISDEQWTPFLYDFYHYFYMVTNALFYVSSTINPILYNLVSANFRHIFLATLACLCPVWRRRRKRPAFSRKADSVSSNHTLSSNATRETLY
VATPase regulator – yeast V-ATPase proton pumping modulators, confirmation, S. cerevisiae, pH-sensitive GFP, second cherry-pick. shares compounds with V-ATPase pHluor. S. cerevisiae pHLuorin cytosolic pH, V-ATPase proton transport. response, % at 10 µM. 980 compounds, 2% hits. AID 602197, 2012; in the data active means response above about 24%
A number is an active result; i = inactive; ? = inconclusive; nt = no result given.

SMILES	Vif imaging	V-ATPase pHluor	CaV13 FRET inh	SR-BI uptake up	SR-BI HDL uptake	NTR1 agonist	VATPase regulator
COc1nc(Cl)cn(-c2ccc(Cl)cc2)c1=O	i	i	i	i	i	i	i
CN1CCN(CCCC(=O)c2ccc(F)cc2)CC1	i	i	i	i	i	i	i
COc1cccc(NC(=O)c2ccccc2-c2ccccc2)c1	i	8.8	i	i	i	i	i
O=C(Oc1coc(CSc2nnc(NC(=O)c3cccs3)s2)cc1=O)c1ccccc1	i	9.3	i	i	i	i	i
CC(=O)NCCN1C(=O)S/C(=C\c2cccs2)C1=O	i	i	i	i	i	i	nt
Cc1nn(-c2ccccc2)c(Cl)c1/C=C(\C#N)C(=O)NC(C)C	i	i	i	i	i	i	nt
CC(=O)Nc1ccc(S(=O)(=O)NNC(=O)COc2ccc(Cl)cc2Cl)cc1	i	13.4	i	?	i	i	i
CC(=O)c1sc(=S)n(-c2ccc(Cl)cc2)c1C	i	i	i	i	i	i	i
Cc1ccc(NC(=O)c2cc(C)on2)cc1	i	6.9	i	i	i	i	i
CCCNC(=S)N1CCN(C)CC1	i	8.2	i	i	i	i	i
O=C(CCC(=O)c1ccc(F)cc1)NCc1ccccc1C(F)(F)F	i	i	i	i	i	i	i
O=S(=O)(Nc1ccccc1)N1CCCCC1	i	i	i	i	i	nt	nt
COc1ccc(C)cc1NC(=O)C(OC(=O)CNC(=O)c1cccc(F)c1)c1ccccc1 (stereo not given)	i	10.2	i	i	i	i	i
O=S(=O)(N/N=C/c1cccnc1)c1ccc(Cl)c(Cl)c1	i	i	i	i	i	i	nt
O=S1(=O)C=C(SCCN2CCCCC2)c2ccccc21	i	i	nt	i	i	i	i
CN1CCCCC(NC(=O)c2cccc(C(F)(F)F)c2)C1=O (stereo not given)	nt	nt	i	nt	nt	nt	nt
Cc1cc(NC(=O)CCC(=O)N(CC(=O)NC2CCCC2)Cc2ccc3c(c2)OCO3)no1	i	9.7	i	i	i	i	i
O=C(C1CCC1)N1CCN(c2cccc(C(F)(F)F)c2)CC1	i	i	i	i	i	i	nt
COc1cc(/C=N/NC(=O)c2cccc(NC(=O)c3ccccc3C)c2)ccc1O	i	i	i	nt	nt	i	nt
C[C@H](CO)N1C[C@H](C)[C@@H](CN(C)S(=O)(=O)c2ccc(F)cc2)Oc2ccc(NS(=O)(=O)c3ccc(F)cc3)cc2C1=O	i	i	i	i	i	i	nt
Cc1cccc(C(=O)Nc2ccnc(-c3ccncc3)n2)c1	i	8.5	i	i	i	i	i
COc1cccc(NC(=S)NNC(=O)c2ccccc2OC(F)F)c1	nt	9.4	i	i	i	i	i
O=C(O)/C(=C\c1cccs1)Sc1nnc(-c2ccc(F)cc2)o1	i	i	i	i	i	i	i
COCCNC(=O)C(c1ccccc1)N(Cc1cccs1)C(=O)Cn1nnc2ccccc21 (stereo not given)	i	23.7	i	i	i	i	i
O=C(Nc1ccc(Cl)cc1)N1CCN(c2ccccc2)CC1	i	i	nt	i	i	i	nt
SMILES	Vif imaging	V-ATPase pHluor	CaV13 FRET inh	SR-BI uptake up	SR-BI HDL uptake	NTR1 agonist	VATPase regulator
Cc1ccccc1S(=O)(=O)N1CCCc2nc(C)c(C)cc21	nt	nt	i	nt	nt	nt	nt
COc1cc2c(cc1NC(=S)Nc1ccccc1C)oc1ccccc12	i	i	nt	i	i	i	nt
Nc1nnc(SCCCC(=O)c2ccc(F)cc2)s1	i	i	i	i	i	i	i
CC(C)C(NC(=O)c1ccccc1NC(=O)c1ccccc1)C(=O)NCCCn1ccnc1 (stereo not given)	i	9.5	nt	i	i	i	i
CC(c1ccccc1)C1C(C#N)=C(N)OC2=C1C(=O)CC(C)(C)C2 (stereo not given)	i	11.2	i	i	i	i	i
COc1ccc(-c2nnc(S/C(=C/c3ccc(Cl)cc3)C(=O)O)o2)cc1	i	i	i	i	i	i	nt
COCCNC(=O)C(c1ccc(C)o1)N(Cc1ccc(F)cc1)C(=O)Cn1nnc2ccccc21 (stereo not given)	nt	24.3	nt	i	i	i	i
CC(=O)c1cnn(-c2ccc(Cl)cc2)c1C	i	i	i	i	i	i	i
O=C(OCc1ccccc1Cl)c1cccnc1Cl	i	9.5	i	i	i	i	i
CN1CCN(C2=CC3=CC(=C(C#N)C#N)CCC3CC2)CC1 (stereo not given)	nt	i	nt	i	i	nt	nt
O=C1O/C(=C/c2ccccc2)c2ccccc21	i	i	i	i	i	i	nt
NNC(=O)c1ccc(COCC(F)(F)F)cc1	i	9.1	i	i	i	i	i
O=C(O)CCN1C(=O)C2C3CC(C2C1=O)C1C(c2ccccc2)c2sc(=O)n(-c4ccccc4)c2SC31 (stereo not given)	i	9.2	i	i	i	i	i
COC(=O)C1=C(C)N(C)C(=NCc2ccc(OC)cc2)NC1c1cccc(C(F)(F)F)c1 (stereo not given)	nt	nt	i	nt	nt	nt	nt
COc1cccc(C2=NOC(C(=O)Nc3ccc(C(C)=O)cc3)C2)c1 (stereo not given)	i	12.5	i	i	i	i	i
CCCNC(=O)C1(CC2CC(c3ccccc3)=NO2)CCN(C(=O)CCCCCBr)CC1 (stereo not given)	nt	i	nt	i	i	i	nt
Cc1c(C(=O)Nc2ccccc2)cnn1-c1ccccc1	i	i	i	i	i	i	nt
CCOC(=O)Nc1c2ccccc2nc2ccccc12	i	i	i	i	i	i	i
Nc1[nH]c(C(=O)c2ccccc2)c(-c2ccccc2Br)c1C(=O)c1cccs1	nt	nt	i	nt	nt	nt	nt
Cc1ccc(CNC(=O)COC(=O)c2ccc(S(=O)(=O)N(C)C)cc2)cc1	nt	i	i	i	i	i	nt

Screening results: PubChem, several laboratories
